What was measured:
[1] = Growth inhibition of human LoVo cells measured after 5 days by crystal violet staining based assay; type: toxicity, cell-based; details: time 5 day
Outline: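 LoVo and SW620 cells in 96-well plates under 5-day continuous exposure to agent, and growth measured relative to control.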

[2] = AUClast in BALB/c mouse at 10 mg/kg, ip by HPLC analysis; type: ADME, organism-based; details: in vivo
Outline: (§1)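 Female BALB/c mice dosed 5 mg/kg i.v. in 10% DMSO/10% cyclodextrin in saline, or 10 mg/kg i.p. or orally at 1 mg/mL in 40% PEG400/saline. Plasma taken at 5, 10, 15, 30, 60, 90, 120, 180, 240 and 360 min, three mice per time. Acetonitrile precipitation, C18 HPLC with UV detection at 329 nm against a plasma standard curve. Parameters derived from mean concentrations.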

[3] = Ratio of drug level in kidney to plasma of human SW620 cell xenografted athymic nude CD1 mouse at 10 mg/kg, ip measured after 15 mins by HPLC analysis; type: ADME, organism-based; details: kidney and plasma
Outline: (§2)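 Female CD-1 nu/nu mice bearing s.c. flank SW620 tumours (1×10^7 cells, ~650 mm³ at 10–14 days) given 10 mg/kg i.p. Tissues snap frozen, homogenised 1:3 in PBS. Acetonitrile precipitation, C18 HPLC with acetate pH 5/acetonitrile 75:25 mobile phase, UV 329 nm; tissue levels by method of addition. Tissue/plasma ratio, mean of three mice per time.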

[4] = Ratio of drug level in spleen to plasma of human SW620 cell xenografted athymic nude CD1 mouse at 10 mg/kg, ip measured after 60 mins by HPLC analysis; type: ADME, organism-based; outline: as §2
[5] = Ratio of drug level in brain to plasma of human SW620 cell xenografted athymic nude CD1 mouse at 10 mg/kg, ip measured after 240 mins by HPLC analysis; type: ADME, organism-based; details: brain and plasma, read-out: BPR; outline: as §2
[6] = Ratio of drug level in brain to plasma of human SW620 cell xenografted athymic nude CD1 mouse at 10 mg/kg, ip measured after 30 mins by HPLC analysis; type: ADME, organism-based; details: brain and plasma, read-out: BPR; outline: as §2
[7] = In vivo inhibition of DNA-PK in human SW620 cells xenografted athymic nude CD1 mouse assessed as potentiation of etoposide phosphate-induced antitumor activity at 10 mg/kg, ip administered 5 times daily for 5 days relative to control; type: functional, SW-620; details: time 5 day
Outline: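 CD-1 nude mice carry palpable s.c. SW620 xenografts (~5×5 mm, 8-10 days), five per group. Treated i.p. daily for 5 days with saline, agent in 40% PEG 400/saline, etoposide phosphate 11.35 mg/kg (equal to 10 mg/kg etoposide), or both, agent given immediately before etoposide phosphate. Read-outs are median relative tumour volume, time to 4× volume (growth delay) and body weight.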

[8] = AUCinfinity in BALB/c mouse at 10 mg/kg, po by HPLC analysis; type: ADME, organism-based; details: in vivo; outline: as §1
[9] = Inhibition of DNA-PK in Chinese hamster DNA-PK proficient V3-YAC cells assessed as potentiation of etoposide-induced cytotoxicity by measuring etoposide LD90 at 0.5 umol/L measured after 16 hrs by crystal violet staining based assay; design: species or system Cricetulus griseus; details: dose 0.5 µmol/L, condition cancer
[10] = molecular target: T1, DNA-dependent protein kinase catalytic subunit (Homo sapiens, UniProt P78527); details: SW620, dose 1.0 µmol/L, time 17.0 hrs
[11] = Ratio of drug level in brain to plasma of human SW620 cell xenografted athymic nude CD1 mouse at 10 mg/kg, ip measured after 90 mins by HPLC analysis; type: ADME, organism-based; details: brain and plasma, read-out: BPR; outline: as §2
[12] = Clearance in BALB/c mouse at 10 mg/kg, po by HPLC analysis; type: ADME, organism-based; details: in vivo; outline: as §1
[13] = Ratio of drug level in liver to plasma of human SW620 cell xenografted athymic nude CD1 mouse at 10 mg/kg, ip measured after 30 mins by HPLC analysis; type: ADME, organism-based; outline: as §2
[14] = Ratio of drug level in liver to plasma of human SW620 cell xenografted athymic nude CD1 mouse at 10 mg/kg, ip measured after 240 mins by HPLC analysis; type: ADME, organism-based; outline: as §2
[15] = Ratio of drug level in brain to plasma of human SW620 cell xenografted athymic nude CD1 mouse at 10 mg/kg, ip measured after 60 mins by HPLC analysis; type: ADME, organism-based; details: brain and plasma, read-out: BPR; outline: as §2
[16] = Cmax in BALB/c mouse at 5 mg/kg, iv by HPLC analysis; type: ADME, organism-based; details: in vivo; outline: as §1
[17] = Ratio of drug level in brain to plasma of human SW620 cell xenografted athymic nude CD1 mouse at 10 mg/kg, ip measured after 15 mins by HPLC analysis; type: ADME, organism-based; details: brain and plasma, read-out: BPR; outline: as §2
[18] = Ratio of drug level in kidney to plasma of human SW620 cell xenografted athymic nude CD1 mouse at 10 mg/kg, ip measured after 90 mins by HPLC analysis; type: ADME, organism-based; outline: as §2
[19] = molecular target: T1, DNA-dependent protein kinase catalytic subunit; experiment: Inhibition of human HeLa cell nuclear extract purified DNA-PK using p53 peptide as substrate by ELISA
[20] = Ratio of drug level in liver to plasma of human SW620 cell xenografted athymic nude CD1 mouse at 10 mg/kg, ip measured after 15 mins by HPLC analysis; type: ADME, organism-based; outline: as §2
[21] = Ratio of drug level in tumor to plasma of human SW620 cell xenografted athymic nude CD1 mouse at 10 mg/kg, ip measured after 30 mins by HPLC analysis; type: ADME, organism-based; details: tumor and plasma; outline: as §2

T1 sequence (P78527 whole entry): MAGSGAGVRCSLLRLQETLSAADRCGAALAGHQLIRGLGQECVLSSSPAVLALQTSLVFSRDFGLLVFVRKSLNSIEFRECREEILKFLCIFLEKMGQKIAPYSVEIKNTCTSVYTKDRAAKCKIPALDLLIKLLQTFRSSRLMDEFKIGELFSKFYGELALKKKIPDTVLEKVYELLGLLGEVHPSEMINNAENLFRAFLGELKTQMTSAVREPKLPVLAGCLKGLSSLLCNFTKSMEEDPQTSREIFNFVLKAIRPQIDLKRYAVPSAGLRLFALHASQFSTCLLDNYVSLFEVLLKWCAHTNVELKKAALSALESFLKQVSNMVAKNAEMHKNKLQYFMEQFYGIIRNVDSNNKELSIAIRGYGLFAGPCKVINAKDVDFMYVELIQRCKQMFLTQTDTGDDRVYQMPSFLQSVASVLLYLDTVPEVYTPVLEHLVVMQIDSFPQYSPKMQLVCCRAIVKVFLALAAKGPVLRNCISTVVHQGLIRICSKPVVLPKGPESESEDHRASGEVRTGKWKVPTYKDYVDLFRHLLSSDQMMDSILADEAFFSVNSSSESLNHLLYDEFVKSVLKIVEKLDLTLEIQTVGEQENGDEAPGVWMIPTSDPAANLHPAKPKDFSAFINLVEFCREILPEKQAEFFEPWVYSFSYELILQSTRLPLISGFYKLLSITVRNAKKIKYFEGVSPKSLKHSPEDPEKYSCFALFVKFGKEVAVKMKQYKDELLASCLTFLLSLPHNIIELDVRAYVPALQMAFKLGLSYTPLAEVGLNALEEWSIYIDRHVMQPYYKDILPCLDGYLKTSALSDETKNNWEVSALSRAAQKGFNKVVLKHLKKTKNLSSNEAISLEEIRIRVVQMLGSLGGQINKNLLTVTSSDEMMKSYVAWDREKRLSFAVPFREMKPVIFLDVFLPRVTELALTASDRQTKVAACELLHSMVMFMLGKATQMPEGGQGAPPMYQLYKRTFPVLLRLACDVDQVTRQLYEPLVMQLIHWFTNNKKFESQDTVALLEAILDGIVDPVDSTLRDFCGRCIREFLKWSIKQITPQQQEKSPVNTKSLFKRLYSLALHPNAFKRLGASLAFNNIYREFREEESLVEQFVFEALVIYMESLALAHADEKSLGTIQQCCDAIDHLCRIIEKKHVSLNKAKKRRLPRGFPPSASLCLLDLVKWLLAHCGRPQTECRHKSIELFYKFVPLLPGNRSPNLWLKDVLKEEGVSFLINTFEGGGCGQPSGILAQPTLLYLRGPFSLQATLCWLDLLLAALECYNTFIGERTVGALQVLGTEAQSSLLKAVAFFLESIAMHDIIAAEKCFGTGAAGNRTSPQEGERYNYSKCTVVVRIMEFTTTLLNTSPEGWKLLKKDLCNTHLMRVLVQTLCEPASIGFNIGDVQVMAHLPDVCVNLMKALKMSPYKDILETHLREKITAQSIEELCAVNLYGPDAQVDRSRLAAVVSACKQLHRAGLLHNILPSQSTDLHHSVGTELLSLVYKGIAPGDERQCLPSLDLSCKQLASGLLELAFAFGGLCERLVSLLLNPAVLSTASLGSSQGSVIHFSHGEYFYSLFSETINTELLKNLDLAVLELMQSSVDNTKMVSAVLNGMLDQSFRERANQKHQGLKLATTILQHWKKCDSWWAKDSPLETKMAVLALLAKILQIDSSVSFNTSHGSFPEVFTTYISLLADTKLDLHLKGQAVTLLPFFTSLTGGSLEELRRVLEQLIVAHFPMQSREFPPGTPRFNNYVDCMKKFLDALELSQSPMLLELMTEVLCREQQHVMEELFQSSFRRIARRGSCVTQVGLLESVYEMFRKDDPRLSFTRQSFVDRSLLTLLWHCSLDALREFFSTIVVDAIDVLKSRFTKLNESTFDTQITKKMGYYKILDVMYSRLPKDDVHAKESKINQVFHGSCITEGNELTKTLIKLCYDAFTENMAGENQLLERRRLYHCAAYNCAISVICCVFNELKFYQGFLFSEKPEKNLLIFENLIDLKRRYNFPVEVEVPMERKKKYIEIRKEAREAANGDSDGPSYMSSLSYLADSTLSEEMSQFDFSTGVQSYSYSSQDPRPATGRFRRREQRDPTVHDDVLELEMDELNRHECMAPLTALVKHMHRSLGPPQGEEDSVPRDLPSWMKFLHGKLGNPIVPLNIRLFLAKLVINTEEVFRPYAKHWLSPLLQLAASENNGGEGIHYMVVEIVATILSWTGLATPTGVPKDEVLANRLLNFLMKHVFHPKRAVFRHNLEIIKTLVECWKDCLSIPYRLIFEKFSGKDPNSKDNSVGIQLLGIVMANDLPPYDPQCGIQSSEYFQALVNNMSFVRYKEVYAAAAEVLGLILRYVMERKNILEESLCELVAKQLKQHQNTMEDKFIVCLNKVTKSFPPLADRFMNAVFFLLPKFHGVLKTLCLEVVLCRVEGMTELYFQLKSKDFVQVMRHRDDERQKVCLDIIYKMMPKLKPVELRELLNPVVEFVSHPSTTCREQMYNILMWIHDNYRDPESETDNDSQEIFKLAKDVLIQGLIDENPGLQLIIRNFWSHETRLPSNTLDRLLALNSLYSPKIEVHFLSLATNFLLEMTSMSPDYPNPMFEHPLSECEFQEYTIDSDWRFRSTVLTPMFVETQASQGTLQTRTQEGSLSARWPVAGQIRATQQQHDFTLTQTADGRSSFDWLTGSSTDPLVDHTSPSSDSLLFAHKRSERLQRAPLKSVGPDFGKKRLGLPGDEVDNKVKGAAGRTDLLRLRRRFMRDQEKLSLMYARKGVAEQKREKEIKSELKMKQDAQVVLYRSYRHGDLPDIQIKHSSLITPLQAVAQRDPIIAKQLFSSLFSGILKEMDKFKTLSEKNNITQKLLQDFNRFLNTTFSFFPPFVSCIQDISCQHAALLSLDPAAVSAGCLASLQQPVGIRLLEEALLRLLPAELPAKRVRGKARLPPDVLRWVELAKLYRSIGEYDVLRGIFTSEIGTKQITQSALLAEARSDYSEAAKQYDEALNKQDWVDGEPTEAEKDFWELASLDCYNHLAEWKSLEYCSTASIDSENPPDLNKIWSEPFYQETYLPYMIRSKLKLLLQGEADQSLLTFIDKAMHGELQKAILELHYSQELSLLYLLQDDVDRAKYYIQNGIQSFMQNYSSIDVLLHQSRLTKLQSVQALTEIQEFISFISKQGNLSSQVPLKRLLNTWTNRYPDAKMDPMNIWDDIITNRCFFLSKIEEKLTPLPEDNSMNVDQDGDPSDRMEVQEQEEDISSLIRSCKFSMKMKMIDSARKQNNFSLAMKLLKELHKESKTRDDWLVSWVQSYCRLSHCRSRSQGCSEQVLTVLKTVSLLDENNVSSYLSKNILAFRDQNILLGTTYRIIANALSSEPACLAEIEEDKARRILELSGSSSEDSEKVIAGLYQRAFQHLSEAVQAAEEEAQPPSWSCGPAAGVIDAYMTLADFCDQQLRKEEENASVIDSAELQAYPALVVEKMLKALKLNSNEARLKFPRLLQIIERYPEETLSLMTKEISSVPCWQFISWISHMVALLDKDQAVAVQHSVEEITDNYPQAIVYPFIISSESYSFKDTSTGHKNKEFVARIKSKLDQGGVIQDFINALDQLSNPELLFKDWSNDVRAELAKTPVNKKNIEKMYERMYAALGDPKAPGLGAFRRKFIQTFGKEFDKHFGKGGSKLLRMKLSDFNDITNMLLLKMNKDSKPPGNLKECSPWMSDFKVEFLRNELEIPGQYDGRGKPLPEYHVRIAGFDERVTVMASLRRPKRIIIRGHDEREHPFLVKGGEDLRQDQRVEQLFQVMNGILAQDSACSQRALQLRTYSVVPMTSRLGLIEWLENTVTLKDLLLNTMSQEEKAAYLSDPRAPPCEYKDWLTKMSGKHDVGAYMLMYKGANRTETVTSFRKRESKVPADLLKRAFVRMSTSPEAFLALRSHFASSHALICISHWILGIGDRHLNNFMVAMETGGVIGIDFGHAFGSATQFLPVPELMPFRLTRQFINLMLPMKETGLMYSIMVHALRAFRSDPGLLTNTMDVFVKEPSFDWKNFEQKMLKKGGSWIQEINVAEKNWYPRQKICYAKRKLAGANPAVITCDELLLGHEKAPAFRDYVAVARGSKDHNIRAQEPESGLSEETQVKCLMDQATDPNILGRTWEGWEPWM

## O=c1cc(N2CCOCC2)oc2c(-c3cccc4c3sc3ccccc34)cccc12
[1]
  GI50 at 120 h: 520 nM
[2]
  AUC(0-t): 2500 ng·h/mL
[3]
  Kp at 0.25 h: 4.2
[4]
  Kp at 1 h: 3.2
[5]
  Kp at 4 h: 6.2
[6]
  Kp at 0.5 h: 2.2
[7]
  Efficacy: 100%
[8]
  AUC(0-inf): 1200 ng·h/mL
[9]
  LD90: 0.8 µmol/L
[10]
  LD90: 1.1 Gy
[11]
  Kp at 1.5 h: 3
[12]
  CL/F: 140 mL/min/kg
[13]
  Kp at 0.5 h: 11
[14]
  Kp at 4 h: 5
[15]
  Kp at 1 h: 3.2
[16]
  Cmax: 1600 ng/mL
[17]
  Kp at 0.25 h: 1.1
[18]
  Kp at 1.5 h: 14
[19]
  IC50: 14 nM
[20]
  Kp at 0.25 h: 6.4
[21]
  Kp at 0.5 h: 1.4
